By half-life is commonly meant the time in which the quantity being followed falls by half. For orientation: EC50 means the concentration at which the effect is half-maximal.

Consider 4 molecules from ChEMBL document CHEMBL1133591, “Potent derivatives of glucagon-like peptide-1 with pharmacokinetic properties suitable for once daily administration” (J Med Chem, 2000).

Series [1] in a line: Plasma half life was determined in pigs. It is filed as ADME, organism-based, Sus scrofa. Particulars: pig. In a few lines: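 Landrace × Duroc × Yorkshire pigs, 25–50 kg, two per compound; single sc dose, 0.5 nmol/kg for analogues, 15 nmol/kg for GLP-1. Jugular catheter blood at 0–72 h, extra early samples for GLP-1; EDTA/aprotinin/bacitracin-stabilized plasma. Unextracted plasma assayed by N-terminal-specific GLP-1 radioimmunoassay against spiked pig-plasma calibrators; half-life calculated per pig, reported as mean ± SD.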

In series [2] the target is Glucagon-like peptide 1 receptor (Homo sapiens, UniProt P43220). Briefly: Potency measured using recombinant human GLP-1 receptor expressed in Baby Hamster Kidney (BHK)cells. It is filed as cell-based.
Glucagon-like peptide 1 receptor, sequence (P43220 whole entry): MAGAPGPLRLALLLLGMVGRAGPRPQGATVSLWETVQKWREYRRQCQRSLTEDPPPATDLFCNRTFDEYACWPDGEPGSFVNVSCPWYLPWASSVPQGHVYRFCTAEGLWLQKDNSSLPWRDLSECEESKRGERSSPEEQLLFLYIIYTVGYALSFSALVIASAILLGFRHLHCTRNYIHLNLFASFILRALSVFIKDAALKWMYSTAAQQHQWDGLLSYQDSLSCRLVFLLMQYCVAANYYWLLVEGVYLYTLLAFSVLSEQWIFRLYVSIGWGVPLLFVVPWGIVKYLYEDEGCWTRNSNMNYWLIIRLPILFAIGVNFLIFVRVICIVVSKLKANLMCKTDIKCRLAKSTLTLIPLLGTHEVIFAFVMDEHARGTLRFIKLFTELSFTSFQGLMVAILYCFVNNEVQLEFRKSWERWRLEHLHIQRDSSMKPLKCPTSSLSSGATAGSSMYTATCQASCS

Numbered stars: 1 amine (or outer) side, 2 acyl side, 3 side chain; on linkers, the order of the positions; unused ones are H or OH. Square brackets hold non-standard residues; d marks the D form. Side chains are listed from the residue outwards. Peptide text beside a SMILES is read from it. * marks the point of attachment. ξ: configuration not given here. ξγGlu = O=C(O)C(CCC(=O)[*:2])N[*:1]; Palmitoyl = CCCCCCCCCCCCCCCC(=O)*; X1 = CCCCCCCCCC(CCCCC(=O)*)C(=O)O; ξK = NCCCCC(N)C(=O)O

In series [1], `CCCCCCCCCCCCCCCC(=O)NC(CCC(=O)NCCCC[C@H](NC(=O)CNC(=O)[C@H](CCCN=C(N)N)NC(=O)[C@@H](NC(=O)[C@H](CC(C)C)NC(=O)[C@H](Cc1c[nH]c2ccccc12)NC(=O)[C@H](C)NC(=O)[C@@H](NC(=O)[C@H](Cc1ccccc1)NC(=O)[C@H](CCC(=O)O)NC(=O)[C@H](CCCN=C(N)N)NC(=O)[C@H](C)NC(=O)[C@H](C)NC(=O)[C@H](CCC(N)=O)NC(=O)CNC(=O)[C@H](CCC(=O)O)NC(=O)[C@H](CC(C)C)NC(=O)[C@H](Cc1ccc(O)cc1)NC(=O)[C@H](CO)NC(=O)[C@H](CO)NC(=O)[C@@H](NC(=O)[C@H](CC(=O)O)NC(=O)[C@H](CO)NC(=O)[C@@H](NC(=O)[C@H](Cc1ccccc1)NC(=O)[C@@H](NC(=O)CNC(=O)[C@H](CCC(=O)O)NC(=O)[C@H](C)NC(=O)[C@@H](N)Cc1c[nH]cn1)[C@@H](C)O)[C@@H](C)O)C(C)C)[C@@H](C)CC)C(C)C)C(=O)NCC(=O)O)C(=O)O` (stereo partly drawn) (H-HAEGTFTSDVSSYLEGQAAREFIAWLVRGK([ξγGlu-Palmitoyl])G-OH) gave a half-life of 12 h. In addition, the EC50 in series [2] came out at 0.0364 nM.
In series [1], `CCCCCCCCCCCCCCCC(=O)NC(CCC(=O)NCCCCC(NC(=O)[C@H](CCC(=O)O)NC(=O)[C@H](CCCN=C(N)N)NC(=O)CNC(=O)[C@H](CCCN=C(N)N)NC(=O)[C@@H](NC(=O)[C@H](CC(C)C)NC(=O)[C@H](Cc1c[nH]c2ccccc12)NC(=O)[C@H](C)NC(=O)[C@@H](NC(=O)[C@H](Cc1ccccc1)NC(=O)[C@H](CCC(=O)O)NC(=O)[C@H](CCCN=C(N)N)NC(=O)[C@H](C)NC(=O)[C@H](C)NC(=O)[C@H](CCC(N)=O)NC(=O)CNC(=O)[C@H](CCC(=O)O)NC(=O)[C@H](CC(C)C)NC(=O)[C@H](Cc1ccc(O)cc1)NC(=O)[C@H](CO)NC(=O)[C@H](CO)NC(=O)[C@@H](NC(=O)[C@H](CC(=O)O)NC(=O)[C@H](CO)NC(=O)[C@@H](NC(=O)[C@H](Cc1ccccc1)NC(=O)[C@@H](NC(=O)CNC(=O)[C@H](CCC(=O)O)NC(=O)CNC(=O)[C@@H](N)Cc1c[nH]cn1)[C@@H](C)O)[C@@H](C)O)C(C)C)[C@@H](C)CC)C(C)C)C(=O)O)C(=O)O` (stereo partly drawn) (H-HGEGTFTSDVSSYLEGQAAREFIAWLVRGRE[ξK]([ξγGlu-Palmitoyl])-OH) showed a half-life of 11 h. The EC50 in series [2] came out at 0.135 nM.
The like results for `CCCCCCCCCC(CCCCC(=O)NCCCC[C@H](NC(=O)CNC(=O)[C@H](CCCN=C(N)N)NC(=O)[C@@H](NC(=O)[C@H](CC(C)C)NC(=O)[C@H](Cc1c[nH]c2ccccc12)NC(=O)[C@H](C)NC(=O)[C@@H](NC(=O)[C@H](Cc1ccccc1)NC(=O)[C@H](CCC(=O)O)NC(=O)[C@H](CCCN=C(N)N)NC(=O)[C@H](C)NC(=O)[C@H](C)NC(=O)[C@H](CCC(N)=O)NC(=O)CNC(=O)[C@H](CCC(=O)O)NC(=O)[C@H](CC(C)C)NC(=O)[C@H](Cc1ccc(O)cc1)NC(=O)[C@H](CO)NC(=O)[C@H](CO)NC(=O)[C@@H](NC(=O)[C@H](CC(=O)O)NC(=O)[C@H](CO)NC(=O)[C@@H](NC(=O)[C@H](Cc1ccccc1)NC(=O)[C@@H](NC(=O)CNC(=O)[C@H](CCC(=O)O)NC(=O)[C@H](C)NC(=O)[C@@H](N)Cc1c[nH]cn1)[C@@H](C)O)[C@@H](C)O)C(C)C)[C@@H](C)CC)C(C)C)C(=O)NCC(=O)O)C(=O)O` (stereo partly drawn) (H-HAEGTFTSDVSSYLEGQAAREFIAWLVRGK(X1)G-OH) were, in that order, 13 h and 0.00789 nM.
The like results for `CCCCCCCCCCCCCCCC(=O)NC(CCC(=O)NCCCC[C@H](NC(=O)CNC(=O)[C@H](CCC(=O)O)NC(=O)[C@H](CC(C)C)NC(=O)[C@H](Cc1ccc(O)cc1)NC(=O)[C@H](CO)NC(=O)[C@H](CO)NC(=O)[C@@H](NC(=O)[C@H](CC(=O)O)NC(=O)[C@H](CO)NC(=O)[C@@H](NC(=O)[C@H](Cc1ccccc1)NC(=O)[C@@H](NC(=O)CNC(=O)[C@H](CCC(=O)O)NC(=O)[C@H](C)NC(=O)[C@@H](N)Cc1c[nH]cn1)[C@@H](C)O)[C@@H](C)O)C(C)C)C(=O)N[C@@H](C)C(=O)N[C@@H](C)C(=O)N[C@@H](CCCN=C(N)N)C(=O)N[C@@H](CCC(=O)O)C(=O)N[C@@H](Cc1ccccc1)C(=O)N[C@H](C(=O)N[C@@H](C)C(=O)N[C@@H](Cc1c[nH]c2ccccc12)C(=O)N[C@@H](CC(C)C)C(=O)N[C@H](C(=O)N[C@@H](CCCN=C(N)N)C(=O)NCC(=O)N[C@@H](CCCN=C(N)N)C(=O)NCC(=O)O)C(C)C)[C@@H](C)CC)C(=O)O` (stereo partly drawn) (H-HAEGTFTSDVSSYLEGK([ξγGlu-Palmitoyl])AAREFIAWLVRGRG-OH) were, in that order, 20 h and 0.0301 nM.
